# Source: PubChem (Johns Hopkins Ion Channel Center)
# Only some compounds are listed: those with a hit (about 3.5% of all), similar ones and a draw of the others.
# RGS4 pot = RGS4 potentiation or activation. AID 463111. B-score at 10 µM. 0.92% of 310,000 active. HEK293 M3R/inducible RGS4, carbachol calcium flux Fluo4; active compounds read low;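 active = B-score of the integrated calcium signal more than 4 SD below the library mean, with starting fluorescence not abnormally high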;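 also: negative B-score means reduced calcium response which marks RGS4 activation or potentiation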
#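 test system = HEK293 cells with stable M3R and inducible RGS4 | schedule = recording 10 s baseline at 1 Hz, 100 s post-agonist | technique = Fluo4-AM (2 µM) calcium-flux fluorescence, kinetic read | measure = Agonist-evoked peak-minus-minimum fluorescence over baseline, integrated ratio, B score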
# MrgX1 PAM = allosterically activates human MrgX1 receptor signaling | Q96LB2 | MrgX1-HEK293, Fluo-4 calcium flux, FDSS; active compounds read high | B-score at 10 µM | 0.63% of 310,000 active | AID 588675;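 active = plate-corrected calcium response at least 3 library SD above typical, normal starting fluorescence, not activating the receptor alone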;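 also: compound read alongside a low EC10 to EC30 dose of BAM8-22 agonist; peak minus trough fluorescence over baseline measured at the second addition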
# Target sequence (Q96LB2 whole entry, looked up): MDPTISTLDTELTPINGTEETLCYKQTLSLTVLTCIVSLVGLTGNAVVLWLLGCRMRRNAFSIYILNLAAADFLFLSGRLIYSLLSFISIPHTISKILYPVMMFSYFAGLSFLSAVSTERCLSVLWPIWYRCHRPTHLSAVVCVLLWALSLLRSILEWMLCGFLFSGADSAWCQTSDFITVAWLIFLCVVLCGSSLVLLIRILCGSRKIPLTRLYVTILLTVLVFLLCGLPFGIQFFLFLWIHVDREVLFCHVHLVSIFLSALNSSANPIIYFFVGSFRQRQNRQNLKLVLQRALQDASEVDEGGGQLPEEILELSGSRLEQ
# MrgX1 agonist = agonists of human MrgX1 receptor | B-score at 10 µM | MrgX1-HEK293 cells, Fluo-4 calcium fluorescence, agonist mode; active compounds read high | Q96LB2 | 0.44% of 310,000 active | AID 588627;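 active = calcium response B-score plate-corrected fluorescence ratio at least 3 library SD, with starting fluorescence B-score inside 5 SD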
#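 Assay system: MrgX1-expressing HEK293 cells / Amount: fifteen thousand cells per well / Doses: test compound in the initial addition of three / Timing: cells plated overnight, dye loaded 0.5 h 37 °C, 0.5 h room temperature / Technique: kinetic calcium dye fluorescence, Fluo-4 NW / Control set: positive and negative controls per plate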
# MrgX1 antagonist = antagonists of human MrgX1 receptor; Q96LB2; MRGX1-HEK293 calcium flux, Fluo-4, BAM8-22 antagonism; active compounds read low; B-score at 10 µM; 1.3% of 310,000 active; AID 588676;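 active = calcium-response B-score plate-corrected more than 3 library SD below zero, starting fluorescence within 5 deviations, no agonist response on first addition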;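 also: peak minus trough fluorescence over baseline after final BAM8-22 challenge near maximal dose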
# RGS4 block = inhibitors of human RGS4; HEK293 M3R/RGS4 inducible, Fluo-4 calcium flux; active compounds read high; triggered by carbachol at its EC20; B-score at 10 µM; 0.45% of 310,000 active;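 active = B-score, a plate-corrected calcium signal, over three deviations above library mean, with baseline fluorescence within five deviations of library mean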;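 also: RGS4 expression induced by doxycycline in cells with stable M3 receptor; B-score is computed from the integrated fluorescence ratio over baseline after carbachol; higher B-score means a larger calcium signal and so more RGS4 inhibition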
# Target sequence (P49798 whole entry, looked up): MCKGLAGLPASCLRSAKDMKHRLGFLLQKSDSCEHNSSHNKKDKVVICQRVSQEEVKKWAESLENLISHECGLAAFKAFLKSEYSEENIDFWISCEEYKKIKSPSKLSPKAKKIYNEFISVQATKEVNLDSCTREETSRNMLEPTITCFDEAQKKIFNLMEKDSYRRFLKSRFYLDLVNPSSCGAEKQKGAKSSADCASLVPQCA
# MrgX1 allo conf = human MrgX1 positive allosteric modulation, re-confirmation. shares compounds with MrgX1 PAM. MrgX1-HEK293, Fluo-4 calcium fluorescence, FDSS. 13% of 1,200 active. activation (ratio percentage), % at 10 µM;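 active = ratio at least 3 SD above the weak peptide control, stable starting fluorescence, no direct agonism earlier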;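 also: compound followed by low BAM8-22 agonist challenge near EC20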
# HEK293 Ca flux = activity in parental HEK293 cells lacking MrgX1; shares compounds with MrgX1 antagonist; Fluo-4 calcium fluorescence, FDSS; fluorescence ratio F(max-min)/F0 at 10 µM; 2% of 4,000 active; AID 624111;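 active = duplicate-averaged calcium fluorescence ratio at least three times the standard deviation of buffer wells, a nonspecific response in parental cells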
# HEK293 Ca counter = counter-screen for MrgX1 allosteric activators: effect in parental HEK293 cells; shares compounds with MrgX1 antagonist; parental HEK293 calcium flux, Fluo-4 fluorescence ratio; active compounds read high; 0.4% of 4,000 active; AID 624114; fluorescence ratio F(max-min)/F0 at 10 µM;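 active = calcium fluorescence ratio, averaged over duplicates, at least 3 SD of the buffer-well ratio, meaning a nonspecific response in receptor-free cells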;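 also: untransfected parental HEK293 lacking MrgX1 used as counterscreen for MrgX1 allosteric activators; fluorescence change taken during the second addition on a kinetic imager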
# HEK293 Ca cntr2 = activity in parental HEK293 cells lacking MrgX1 receptor; shares compounds with MrgX1 antagonist; Fluo-4 calcium fluorescence (FDSS); active compounds read high; fluorescence ratio F(max-min)/F0 at 10 µM; 8.7% of 4,000 active;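 active = calcium fluorescence ratio at least three times the spread of buffer wells, meaning a non-specific response in parental cells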
# Starred values were filed as active, the others as inactive; i = inactive; . = not tested or not shown.
SMILES,RGS4 pot,MrgX1 PAM,MrgX1 agonist,MrgX1 antagonist,RGS4 block,MrgX1 allo conf,HEK293 Ca flux,HEK293 Ca counter,HEK293 Ca cntr2
Clc1ccc(CNC2CCCC2)c(Cl)c1,i,i,i,i,i,.,.,.,.
Cc1n[nH]c(C)c1S(=O)(=O)N1CCc2ccccc2C1,i,8.39*,i,i,i,i,i,i,i
c1cc2c(cc1OCCNC1CCCC1)CCC2,i,i,i,i,i,.,.,.,.
CCOC(=O)C1CCN(C(=O)c2cc3cc(F)ccc3[nH]2)CC1,i,i,i,i,i,.,.,.,.
CC(C)(C)c1ccc(C(=O)NNC(=S)NCc2ccco2)cc1,i,i,i,i,i,.,.,.,.
CCOC(=O)c1c(C)[nH]c(C)c1C(=O)COC(=O)c1c(OC)cccc1OC,i,7.06*,i,i,i,i,i,i,i
Nc1nc2ccccc2n1CCOc1ccc(Cl)cc1,i,6.58*,i,i,i,i,i,i,i
O=c1c2ccccc2nc(/C=C/c2ccccc2)n1CCCO,i,11.2*,i,i,i,i,i,i,i
COc1ccccc1N1CCN(Cc2cc(=O)c(OCC(=O)NC(C)C)co2)CC1,i,i,i,i,i,.,.,.,.
O=C(NC1CCCC1)C(c1cccnc1)N(C(=O)c1ccco1)c1ccc(F)cc1 (configuration not stated),i,i,i,i,i,.,.,.,.
CCN1CCN(Cc2c(O)ccc3c2O/C(=C\c2ccc(C)cc2)C3=O)CC1,i,i,i,i,i,.,.,.,.
CN1CCC(Oc2ccccc2Sc2ccc(C(F)(F)F)cc2)CC1,i,i,i,i,i,.,.,.,.
Cc1c(C(=O)c2ccccc2)oc2ccc3ccccc3c12,i,12.6*,i,i,i,i,i,48.1*,i
COc1nc2ccccc2nc1OC,i,i,i,i,i,.,.,.,.
Cc1ccccc1Oc1ncnc2sccc12,i,8.37*,i,i,i,11.2%*,i,i,i
O=C(NC1CCN(Cc2ccccc2)CC1)c1ccccc1OCc1ccccc1,i,i,i,i,i,.,.,.,.
CCOC(=O)Cc1csc(NC(=O)c2ccc(Br)cc2)n1,i,11.6*,i,i,i,i,i,i,i
O=C(C(NS(=O)(=O)c1cccs1)c1ccccc1)N1CCN(c2ccccc2)CC1 (configuration not stated),i,21.2*,i,i,i,i,i,i,i
CC1C(=O)N(Cc2ccccc2F)c2ccccc2N1C(=O)c1c(F)cccc1F (configuration not stated),i,9*,i,i,i,i,i,i,i
O=C(Nc1cccc(Cl)c1)c1ccc2ncsc2c1,i,7.69*,i,i,i,i,i,i,i
COCCNc1nc(SC)nc2sc3c(c12)CCN(C)C3,i,i,i,i,i,.,.,.,.
O=C(O)C1Sc2[nH]c(=O)sc2C2c3cc(Br)ccc3OC(=O)C12 (configuration not stated),i,6.49*,i,i,i,i,i,i,i
CCOC(=O)c1c(-c2ccc(OC)cc2)csc1NC(=O)C1CCCO1 (configuration not stated),i,23.8*,i,i,i,i,i,i,i
Cc1ccc2nc(SCC(=O)O)nc(C)c2c1,i,i,i,i,i,.,.,.,.
Cc1ccc(C(=O)COC(=O)CCC(=O)Nc2ccccc2Cl)cc1[N+](=O)[O-],i,i,i,i,i,.,.,.,.
SMILES,RGS4 pot,MrgX1 PAM,MrgX1 agonist,MrgX1 antagonist,RGS4 block,MrgX1 allo conf,HEK293 Ca flux,HEK293 Ca counter,HEK293 Ca cntr2
CCOC(=O)c1c(-c2ccc(F)cc2)csc1NC(=O)C1CCCO1 (configuration not stated),i,10.7*,i,i,i,i,i,i,i
CCN1CC2=C(OC(N)=C(C#N)C2c2cccs2)/C(=C/c2cccs2)C1 (configuration not stated),i,8.24*,i,i,i,i,i,i,i
CC(C)Sc1nc(N)nc(-c2cccs2)c1C#N,i,9.05*,i,i,i,i,i,i,i
Cc1ccc2nc(NCCCO)nc(-c3ccccc3)c2c1,i,10.8*,i,i,i,i,i,i,i
CC(=O)Cc1nsc(NC(=O)c2ccc(Br)o2)n1,i,7.4*,i,i,i,i,i,i,i
C=CCN1C(=O)C2(OCCO2)c2cc(C)ccc21,i,i,i,i,i,.,.,.,.
Cc1ccc(CN2CCSc3ccc(C(=O)NC4CCCC4)cc32)cc1,i,9.37*,i,i,i,i,i,i,i
CCOC(=O)[C@H]1[C@H]2COc3ccc(Cl)cc3[C@@H]2N2C(=O)c3cc(F)c(F)cc3NC(=O)[C@@]12C,.,i,i,i,.,.,.,.,.
COc1ccc(S(=O)(=O)N2CCN(C(=O)N3CCOCC3)C2C)cc1 (configuration not stated),i,i,i,i,i,.,.,.,.
CCN1CC2=C(OC(N)=C(C#N)C2c2ccccc2)/C(=C\c2ccccc2)C1 (configuration not stated),i,22.2*,i,i,i,i,i,i,i
O=C(O)C1Sc2[nH]c(=O)sc2C2c3cc(Cl)ccc3OC(=O)C12 (configuration not stated),i,i,i,i,i,.,.,.,.
CCc1cc2cc(C)ccc2nc1SCC(=O)N1CCN(C(=O)c2ccco2)CC1,.,11.1*,i,i,.,i,i,i,i
O=C(OCC(O)COc1ccccc1)c1ccc([N+](=O)[O-])cc1 (configuration not stated),i,i,i,i,i,.,.,.,.
